From PubChem
The list is not random: actives were taken first. Their share in the collection is about 2%.
CRFR2-BP antag – antagonists of CRF-BP/CRF-R2 complex, primary screen, cell-based, HEK293, calcium dye fluorescence, uHTS | CRF-induced calcium fluorescence | inhibition, % at 11.8 µM | 350,000 tested, 0.59% active | AID 588475, 2011;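 active = inhibition of the ligand-induced calcium signal above about 50% at the single tested concentration, limit read from the data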
CRFBP-R2 agonist – agonists of CRF-BP/CRF-R2 complex, primary screen, cell-based, HEK293, calcium dye fluorescence, uHTS; 350,000 tested, 0.46% active; activation, % at 13.2 µM; CRF-binding protein / CRF receptor 2 complex (human); calcium dye fluorescence (FLIPR); percent of saturating CRF peptide response;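 active = activation of at least 50%, plus an integration ratio under a set limit after plate pattern correction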;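 also: plate controls were neutral control wells without compound for no effect and CRF at EC100 for full effect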
GPR7 antag – GPR7 receptor antagonists, primary screen, cell-based, fluorescence, single concentration. Neuropeptides B/W receptor type 1 (Homo sapiens), P48145. GPR7-expressing cells, fluorescence antagonist assay. inhibition, % at 4.4 µM. 290,000 tested, 1.1% active; in the data active = inhibition above about 16%, passing the limit was not always enough;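 also: cells stimulated with the agonist NPW; 0% = agonist with vehicle and 100% = vehicle without agonist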
TRPN1 ag – zebrafish TRPN1 channel agonists, primary screen, cell-based, HEK293, calcium fluorescence; transient receptor potential cation channel N1 (TRPN1/NompC), Danio rerio; HEK293 zebrafish TRPN1-YFP, Fluo-8 calcium fluorescence; 100% = response to 87 µM carbachol; activation, % at 3 µM; 220,000 tested, 0.18% active;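 active = activation above its plate's cutoff, the mean activation of test wells on that plate plus 3 SD, cut at about 19% in these data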;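 also: 0% = DMSO alone and 100% = 87 µM carbachol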
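Control set: carbachol 87 µM as high control, DMSO as low control; system: HEK293 stable line with zebrafish TRPN1-YFP; read-out: % activation versus carbachol response; detection: intracellular calcium fluorescence with Fluo-8; doses: single test compound dose, 3 µM nominal, 0.3% DMSO; schedule: dye 1 h 37 °C plus 30 min RT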
TRPML3 agonist – human TRPML3 channel agonists, primary screen, cell-based, HEK293 TRPML3-YFP, Fluo-8 calcium fluorescence, 3 µM; 100% = the carbachol control signal; activation, % at 3 µM; 220,000 tested, 0.29% active; AID 1448, 2008;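 active = activation above its plate's cutoff, the mean activation of the plate's test wells plus 3 SD, cut at about 12% in these data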;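 also: 0% = DMSO only wells and 100% = carbachol wells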
Target sequence (Q8TDD5 whole entry, looked up): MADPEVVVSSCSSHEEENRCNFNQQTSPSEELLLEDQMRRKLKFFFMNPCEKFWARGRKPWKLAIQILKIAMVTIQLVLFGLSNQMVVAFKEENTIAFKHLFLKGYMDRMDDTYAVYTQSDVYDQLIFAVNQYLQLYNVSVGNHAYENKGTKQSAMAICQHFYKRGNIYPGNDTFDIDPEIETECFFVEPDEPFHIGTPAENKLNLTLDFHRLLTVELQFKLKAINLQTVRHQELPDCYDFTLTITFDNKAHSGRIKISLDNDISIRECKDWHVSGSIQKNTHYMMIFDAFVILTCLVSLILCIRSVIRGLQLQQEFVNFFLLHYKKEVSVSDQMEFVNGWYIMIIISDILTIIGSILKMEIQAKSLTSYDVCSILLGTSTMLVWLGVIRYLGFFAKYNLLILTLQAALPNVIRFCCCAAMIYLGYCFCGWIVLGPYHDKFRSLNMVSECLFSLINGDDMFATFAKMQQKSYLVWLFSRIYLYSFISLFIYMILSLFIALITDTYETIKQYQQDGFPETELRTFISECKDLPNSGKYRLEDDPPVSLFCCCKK
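Material: TRPML3-YFP stable HEK293 cells | Dosing: One concentration, 3 µM nominal, 0.3% DMSO | Timing: 125 s total fluorescence read per well | Technique: Fluo-8 calcium dye fluorescence, ex 470-495, em 515-575 nm | Measure: Percent activation from peak-to-basal fluorescence ratio, scaled between DMSO and carbachol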
* hit, by the source's call; . = not tested or not shown.

SMILES | CRFR2-BP antag | CRFBP-R2 agonist | GPR7 antag | TRPN1 ag | TRPML3 agonist
O=[N+]([O-])c1ccc(-c2ccc(/C=N/Nc3nc(N4CCCC4)nc(N4CCCC4)n3)o2)cc1 | -113 | 129* | -16 | 2 | 1
Cc1cc(/C=C(\C#N)c2nnc(N3CCOCC3)n2-c2ccccc2)c(C)n1-c1ccccc1 | . | . | -8 | 1 | 0
Cc1ccc(C)c(S(=O)(=O)C(C#N)c2nc3ccccc3nc2N2CCOCC2)c1 (configuration not stated) | 63* | 6 | -9 | 1 | 1
CC1=CN2C(=NC(=O)CC2(C)C(=O)N(CC(=O)NC2CCCC2)c2ccccc2C)C=C1 (configuration not stated) | 54* | 0 | -6 | 0 | 0
COc1cccc(C2=CC(c3ccccc3)n3nnnc3N2)c1 (configuration not stated) | -27 | 1 | 12 | -1 | -2
Cc1ccc(S(=O)(=O)NC(C(=O)O)c2ccccc2)cc1 (configuration not stated) | -176 | 133* | -7 | 1 | 0
CC(C)Cn1cc(C(=O)N2CCC(C)CC2)c2c3ccccc3n(C)c2c1=O | 50* | -2 | -11 | 3 | 1
Cc1ccccc1CS(=O)(=O)c1nnc([C@H](CC(C)C)NC(=O)OC(C)(C)C)o1 | -12 | 33 | 16 | 2 | 1
COc1ccc(OC)c(N(CC(=O)N2CCCC2)S(=O)(=O)c2ccc(C)cc2)c1 | 11 | -1 | 1 | . | .
O=C(CSc1nnc(-c2ccc(Cl)cc2)n1Cc1ccco1)Nc1ccc2c(c1)OCCO2 | 19 | 0 | 4 | -1 | 0
CC1CCCCC1NC(=O)CCCCCn1c(=S)[nH]c2ccsc2c1=O (configuration not stated) | 93* | -1 | 1 | . | .
Cc1ccc(Sc2c(O)c3ccccc3n(C)c2=O)cc1 | 2 | -2 | 11 | 0 | -1
CC(C)(C)n1nc2c(c1NC(=O)Cc1ccccc1)CS(=O)(=O)C2 | 55* | -4 | 3 | -1 | -1
COc1ccccc1S(=O)(=O)N(C)C[C@H]1OCc2cn(nn2)CCCC(=O)N([C@H](C)CO)C[C@@H]1C | 8 | 3 | . | . | .
COc1cc(/C=C/c2cccc[n+]2C)ccc1OCC(=O)Nc1cccc(Cl)c1 | -2 | 0 | 3 | . | .
COCC1CCCCN1C(=O)c1ccc2nc(Cc3ccc(OC)c(OC)c3)oc2c1 (configuration not stated) | -4 | 1 | -11 | . | .
CCN(CC)C(=O)[C@H]1CC(CC(=O)NC/C=C(\C)CCC=C(C)C)C(=O)N2CCc3c([nH]c4ccc(OC)cc34)[C@]12C (some centres not stated) | 78* | -7 | . | . | .
COc1cccc(CN(C)C(=O)c2cc(COc3c(F)cccc3F)on2)c1 | 33 | 0 | 4 | -1 | -1
Cc1onc(-c2ccccc2)c1C(=O)NNC(=S)NC(=O)c1ccc2c(c1)OCO2 | -22 | 86* | -15 | 23* | 23*
COc1cccc(C2C=C(c3ccc(OC)cc3OC)Nc3nnnn32)c1 (configuration not stated) | -6 | 81* | 0 | 2 | 1
Cc1ccc(Sc2c(C=O)c3ccccc3n2C)cc1 | 58* | 9 | -10 | -2 | 0
Cc1ccc(C(=O)CSc2cc(C)[nH]c(=O)n2)cc1 | 6 | 0 | -7 | . | .
O=C(CN1CCCC1)Nc1ccccc1Sc1ccccc1 | -67 | 52* | -14 | -2 | 1
Cc1ccccc1/C=C/C(=O)N1CCOCC1 | 6 | -1 | -9 | 1 | 0
N#CCSc1nc2sccc2c(=O)n1-c1ccccc1 | 74* | 0 | -15 | . | .
